These results are taken from ChEMBL document CHEMBL3526053, “Species-dependent uptake of glycylsarcosine but not oseltamivir in Pichia pastoris expressing the rat, mouse, and human intestinal peptide transporter PEPT1” (Drug Metab Dispos, 2012).

Molecules are shown by their SMILES.

What all share (assay type): ADME
The target of data set [1] is T1, Solute carrier family 15 member 1 (Mus musculus, UniProt Q9JIP7).
T1 sequence (Q9JIP7 whole entry): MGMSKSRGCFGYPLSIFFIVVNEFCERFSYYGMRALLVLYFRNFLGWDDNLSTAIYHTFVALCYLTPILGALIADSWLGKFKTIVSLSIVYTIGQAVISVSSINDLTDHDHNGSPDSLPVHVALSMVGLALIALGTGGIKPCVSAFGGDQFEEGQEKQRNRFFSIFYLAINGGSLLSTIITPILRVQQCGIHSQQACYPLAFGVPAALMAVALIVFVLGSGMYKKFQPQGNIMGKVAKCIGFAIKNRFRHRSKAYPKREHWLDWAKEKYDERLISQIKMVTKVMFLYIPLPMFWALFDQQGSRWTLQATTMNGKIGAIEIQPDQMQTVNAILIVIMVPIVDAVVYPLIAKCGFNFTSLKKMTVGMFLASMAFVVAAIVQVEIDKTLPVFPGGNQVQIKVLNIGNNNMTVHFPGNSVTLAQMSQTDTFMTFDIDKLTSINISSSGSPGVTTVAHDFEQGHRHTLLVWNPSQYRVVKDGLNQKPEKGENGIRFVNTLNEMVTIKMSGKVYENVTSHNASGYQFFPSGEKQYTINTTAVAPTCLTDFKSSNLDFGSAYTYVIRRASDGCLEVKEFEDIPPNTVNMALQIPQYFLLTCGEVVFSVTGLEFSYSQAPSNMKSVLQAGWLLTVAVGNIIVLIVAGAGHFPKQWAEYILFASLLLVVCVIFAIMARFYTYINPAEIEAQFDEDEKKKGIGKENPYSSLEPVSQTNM
The data set is described as follows: Activity at mouse recombinant PEPT1 expressed in Pichia pastoris GS115 assessed as non-saturable rate constant after 30s by dual-channel liquid scintillation counting analysis. The method, boiled down: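 [3H]GlySar concentration series 0.005-10 mM, 30-s uptake at 24°C in 100 mM potassium phosphate pH 6.5. Cells come from His+Mut+ GS115 transformants induced 20-24 h in methanol medium. Uptake is normalised to OD600. Data are fitted to Michaelis-Menten plus a first-order nonsaturable term (Kd), weighting unity. Parameters are mean ± SE (n=9).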

In data set [2] the target is T2, Solute carrier family 15 member 1 (Homo sapiens, UniProt P46059).
T2 sequence (P46059 whole entry): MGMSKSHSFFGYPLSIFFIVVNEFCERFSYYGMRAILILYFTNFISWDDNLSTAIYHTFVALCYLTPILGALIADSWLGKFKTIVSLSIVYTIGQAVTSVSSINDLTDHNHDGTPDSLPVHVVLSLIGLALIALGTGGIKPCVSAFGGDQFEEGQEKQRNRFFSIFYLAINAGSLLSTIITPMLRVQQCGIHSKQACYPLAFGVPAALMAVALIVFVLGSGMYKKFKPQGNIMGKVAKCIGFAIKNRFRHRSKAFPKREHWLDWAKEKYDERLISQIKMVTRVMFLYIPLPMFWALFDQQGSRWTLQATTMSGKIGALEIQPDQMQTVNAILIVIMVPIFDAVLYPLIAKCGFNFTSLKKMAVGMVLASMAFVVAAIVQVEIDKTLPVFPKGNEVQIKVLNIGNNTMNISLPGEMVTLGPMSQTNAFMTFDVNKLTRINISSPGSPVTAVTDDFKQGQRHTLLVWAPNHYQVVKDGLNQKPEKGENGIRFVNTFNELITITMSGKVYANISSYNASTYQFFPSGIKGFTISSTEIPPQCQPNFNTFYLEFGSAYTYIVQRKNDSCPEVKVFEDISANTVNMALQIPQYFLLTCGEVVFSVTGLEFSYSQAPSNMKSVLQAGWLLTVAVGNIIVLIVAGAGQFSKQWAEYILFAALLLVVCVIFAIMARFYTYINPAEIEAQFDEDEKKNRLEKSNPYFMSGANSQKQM
The data set is described as follows: Drug uptake in Pichia pastoris GS115 expressing human recombinant PEPT1 at 5 uM after 30s by dual-channel liquid scintillation counting analysis in presence of L-histidine relative to control. As to conditions: 0.5 min. In outline:
(§1)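 [3H]GlySar 5.0 µM final, 30-s uptake at 24°C in 100 mM potassium phosphate pH 6.5, with or without a potential inhibitor at 10 mM. Cells are methanol-induced transformants. Values are vector-subtracted and expressed as percent of buffer control. Mean ± SE (n=3). ANOVA with Dunnett's test.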

Data set [3] addresses T1, Solute carrier family 15 member 1. The data set is described as follows: Drug uptake in Pichia pastoris GS115 expressing mouse recombinant PEPT1 at 5 uM after 30s by dual-channel liquid scintillation counting analysis in presence of glycine relative to control. To be noted: in vivo, 0.5 min. In outline: as §1
Data set [4] shares this target. The data set is described as follows: Drug uptake in Pichia pastoris GS115 expressing mouse recombinant PEPT1 at 5 uM after 30s by dual-channel liquid scintillation counting analysis in presence of GlyPro relative to control. As to conditions: 0.5 min. The method, boiled down: as §1
Data set [5] concerns the target T3, Solute carrier family 15 member 1 (Rattus norvegicus, UniProt P51574).
T3 sequence (P51574 whole entry): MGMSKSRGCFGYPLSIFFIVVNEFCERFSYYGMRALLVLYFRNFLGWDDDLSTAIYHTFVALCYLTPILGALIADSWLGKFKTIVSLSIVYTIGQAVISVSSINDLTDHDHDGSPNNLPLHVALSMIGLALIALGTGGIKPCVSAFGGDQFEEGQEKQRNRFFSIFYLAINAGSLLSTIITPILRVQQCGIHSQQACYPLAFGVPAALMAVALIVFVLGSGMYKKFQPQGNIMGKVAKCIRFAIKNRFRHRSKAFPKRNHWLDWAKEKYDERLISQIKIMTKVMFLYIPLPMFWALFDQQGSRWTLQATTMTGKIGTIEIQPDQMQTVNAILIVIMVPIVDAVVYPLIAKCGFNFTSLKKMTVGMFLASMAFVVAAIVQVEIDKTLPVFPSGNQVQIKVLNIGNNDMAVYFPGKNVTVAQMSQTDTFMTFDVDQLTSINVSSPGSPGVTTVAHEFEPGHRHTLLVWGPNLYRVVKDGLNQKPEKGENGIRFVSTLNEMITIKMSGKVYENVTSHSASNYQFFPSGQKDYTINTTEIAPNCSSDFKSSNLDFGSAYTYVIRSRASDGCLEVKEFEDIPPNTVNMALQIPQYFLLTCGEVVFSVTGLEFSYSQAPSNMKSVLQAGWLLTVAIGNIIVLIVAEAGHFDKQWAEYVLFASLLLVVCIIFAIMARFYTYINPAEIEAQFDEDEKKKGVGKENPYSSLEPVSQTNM
The data set is described as follows: Drug uptake in Pichia pastoris GS115 expressing rat recombinant PEPT1 at 5 uM after 30s by dual-channel liquid scintillation counting analysis in presence of cefazolin relative to control. As to conditions: 0.5 min. The method, boiled down: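 Rat PEPT1 (pPIC3.5K-rPept1) in GS115 His+Mut+ transformant, methanol-induced 20-24 hr in BMMY at 30°C, washed into 100 mM potassium phosphate pH 6.5. [3H]GlySar final 5.0 µM with inhibitor at 10 mM, 30 sec at 24°C. Counts taken by liquid scintillation after 24 hr standing. Values are vector-subtracted and given as % of buffer control. Mean ± SE, n=3.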

With `[3H]C(C(=O)O)N(C)C(=O)CN` (stereo not given), the Kd in data set [1] came out at 2.21 uL/OD/min. Besides, the Drug uptake in data set [2] was 122%; in data set [3], 104%; in data set [4] it was 1.9%; in data set [5], 93.7%.
